# Read-outs that look alike come from different tables or passages of the source.
# What was measured:
# [1] = tested on: 47 KDa protein in U937 cell membranes; format: binding; conditions: for Ki: read-out: Ki (95% Confidence Intervals), inhibition of 20-125I-14,15-EE8ZE-APSA photolabeling, U937 membranes, one-site competitive binding model
# [2] = tested on: EET binding site/receptor on U937 cell membranes; conditions: cited from earlier work
# bovine coronary arteries [3] = conditions: for EC50: read-out: EC50, relaxation of bovine coronary artery rings, rings pre-constricted with U46619 (20 nM)
# Summary of the method: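 Left anterior descending bovine coronary artery rings, preconstricted with U46619 (20 nM). Relaxation expressed as %, with basal tension taken as 100% relaxation. Mean ± SEM, n=6–7.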
# [4] = tested on: 79 orphan GPCRs overexpressed in HEK293T cells; assay: Photolabeling of GPCRs overexpressed in HEK293T cells; format: binding; conditions: 1 nM photoprobe; 79 GPCRs of Table 2
# Summary of the method: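 HEK293T transiently transfected in 96-well format with N-terminal FLAG-tagged GPCRs (pMEX vector); expression confirmed by anti-FLAG flow cytometry. Lysed 30 min on ice (Tris pH 7.4, NaCl, NP-40, deoxycholate, protease inhibitors), sonicated. Lysates with 1 nM 125I photoprobe at 4°C, UV 15 min, SDS-PAGE, autoradiography. Vector-transfected HEK293T as blank; lysate from an equal number of U937 cells as positive control.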
# bovine coronary arteries [5] = conditions: cited from earlier work
# [6] = U937 cell (mixed) membranes, 1 nM photoprobe
SMILES,"Inhibition of photolabeling of the 47 KDa protein, in words [1, 6]",Ki [1] [nM],other results
CCCCC/C=C\C/C=C\C/C=C\C=C\C(=O)CCCC(=O)O [5-oxo-eicosatetraenoic acid],not inhibited,,
"CCCCCC=CCC=CCC(O)C(O)CC=CCCCC(=O)O (stereo not drawn) [8,9-DHET, 8,9-dihydroxyeicosatrienoic acid]",not inhibited,,"Effect on 20-125I-14,15-EE5ZE binding, in words [2]: not to displace"
"CCCCC/C=C\C/C=C\CC1OC1C/C=C\CCCC(=O)O (stereo not drawn) [8,9-EET]",,444,
"CCCCC/C=C\C[C@H]1O[C@H]1C/C=C\C/C=C\CCCC(=O)O [11,12-EET]",inhibited,11.2,
"CCCCCC1OC1CCCCCCC/C=C\CCCC(=O)O (stereo not drawn) [14,15-EE5ZE, 14,15-cis-epoxy-eicosa-5(Z)-enoic acid]",,1100,
"CCCCCC1OC1CC=CCC=CCC=CCCCC(=O)O (stereo not drawn) [14,15-EET, 14,15-epoxyeicosatrienoic acid]",inhibited,8.28,"EC50 (bovine coronary arteries [3]): ~2000 nM; Inhibition of photolabeling of the 47 KDa protein, in words ([1]; U937 plasma membranes): inhibited"
"CCCCCC1SC1C/C=C\C/C=C\C/C=C\CCCC(=O)O (stereo not drawn) [14,15-Thiirane]",did not alter,> 10000,"Inhibition of photolabeling of the 47 KDa protein, in words ([1]; U937 cell (mixed) membranes, 1 nM photoprobe, listed as thiirane analog of 14,15-EET): not inhibited"
"[N-]=[N+]=Nc1cccc(S(=O)(=O)NC(=O)CCCCCC/C=C\CCCCC2OC2CCCCCI)c1 (stereo not drawn) [20-I-14,15-EE8ZE-APSA, 20-iodo-14,15-epoxyeicosa-8Z-enoyl-3-azidophenylsulfonamide]",,,"ED50 for relaxation of preconstricted bovine coronary arteries, in words (bovine coronary arteries [3]; compared with 14,15-EET): comparable to 14,15-EET; EC50 (bovine coronary arteries [3]): ~2000 nM"
"[N-]=[N+]=Nc1cccc(S(=O)(=O)NC(=O)CCCCCC/C=C\CCCCC2OC2CCCCC[125I])c1 (stereo not drawn) [20-^125I-14,15-EE8ZE-APSA]",,,"Photolabeling of lysates of GPCR expressing HEK293T cells, in words [4]: No radiolabeled bands"
C#CCOc1ccccc1CCCCCC(=O)NS(C)(=O)=O [MS-PPOH],partially inhibited,,"Ki ([2]; read-out: Ki, inhibition of 20-125I-14,15-EE5ZE binding): 1560 nM; Effect on 14,15-EET-induced relaxations of bovine coronary arteries, in words (bovine coronary arteries [5]): blocked"
"CCCCC[C@H](O)/C=C/[C@@H]1[C@@H](C/C=C\CCCC(=O)O)[C@H]2CO[C@@H]1C2 [U46619, 9-11-dideoxy-11α,9a-epoxymethano-prostaglandin F2α]",not inhibited,,
CC(=O)N1CCN(c2ccc(OCC3COC(Cn4ccnc4)(c4ccc(Cl)cc4Cl)O3)cc2)CC1 (stereo not drawn) [ketoconazole],partially inhibited,,"Inhibition of 20-125I-14,15-EE5ZE binding ([2]; 50 μM): 50%"
Clc1ccc(COC(Cn2ccnc2)c2ccc(Cl)cc2Cl)c(Cl)c1 (stereo not drawn) [miconazole],inhibited,,"Inhibition of photolabeling of the 47 KDa protein, in words ([1]; U937 cell (mixed) membranes, 1 nM photoprobe, listed as Miconazole): completely blocked; Effect on 14,15-EET-induced relaxations of bovine coronary arteries, in words (bovine coronary arteries [5]): blocked"
C=CCN1CC[C@]23c4c5ccc(O)c4O[C@H]2C(=O)CC[C@@]3(O)[C@H]1C5 [naloxone],not inhibited,,
CCCC(C(=O)OCCN(CC)CC)(c1ccccc1)c1ccccc1 [proadifen],,,"Effect on 20-125I-14,15-EE5ZE binding, in words [2]: did not alter; Effect on 14,15-EET-induced relaxations of bovine coronary arteries, in words (bovine coronary arteries [5]): did not alter"
Nc1ccc(S(=O)(=O)Nc2ccnn2-c2ccccc2)cc1 [sulfaphenazole],,,"Effect on 20-125I-14,15-EE5ZE binding, in words [2]: did not alter"

# — paper PMC3100183 (Biochemistry, 2011)
